Compound activity as filed in PubChem BioAssay.
Shown are actives, neighbours in structure and some others; about 0.83% of the full set was active somewhere.
RGS8-Gao = regulators of human RGS8-Galphao interaction | response (percent of control binding), % at 10 µM | multiplexed bead flow cytometry, RGS8-Galphao binding; actives lie on both sides | P09471 | 220,000 compounds, 0.34% hits | AID 1423; in the data active = response below about 60% or above about 140%; inactive = in between;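 note: Galphao activated as the GDP aluminium fluoride complex binding bead-coupled RGS8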
Target sequence (P09471 whole entry, looked up): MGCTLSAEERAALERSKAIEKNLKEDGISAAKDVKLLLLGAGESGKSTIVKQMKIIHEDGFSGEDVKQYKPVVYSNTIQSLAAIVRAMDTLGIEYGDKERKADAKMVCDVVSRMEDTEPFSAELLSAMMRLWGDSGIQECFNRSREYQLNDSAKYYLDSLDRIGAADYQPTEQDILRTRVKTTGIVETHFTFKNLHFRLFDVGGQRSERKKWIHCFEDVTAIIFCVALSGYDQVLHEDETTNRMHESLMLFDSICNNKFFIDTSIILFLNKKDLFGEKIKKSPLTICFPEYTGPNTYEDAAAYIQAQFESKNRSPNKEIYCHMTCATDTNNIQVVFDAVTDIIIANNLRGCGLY
RGS4-Gao reg = human RGS4-Galphao interaction regulation | P09471 | Multiplexed bead flow cytometry, RGS4-Galphao binding; actives lie on both sides | binding response (% of control), % at 10 µM | 220,000 compounds, 0.33% hits; in the data active = binding response below about 49% or above about 150%; inactive = in between;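 note: fluorescent Galphao activated with aluminum fluoride binding bead-coupled RGS4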
RGS16-Gao = modulates binding between human RGS16 and Galphao. binding response (% of control), % at 10 µM. bead-based flow cytometry RGS16-Galphao binding, fluorescence; actives lie on both sides. 220,000 compounds, 0.38% hits;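 note: Galphao activated by GDP with aluminum fluoride before binding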
ABCG2 inh = blocks JC-1 efflux by human ABCG2 transporter. IgMXP3 cells, flow cytometry. inhibition, % at 6.6 µM. 190,000 compounds, 0.1% hits. AID 1325;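 active = inhibition above 80%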;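 note: 0% = DMSO and 100% = nicardipine control wells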
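test system = two drug-resistant human cell lines, ABCG2 and ABCB1 | amount = 3 million cells/mL final, two lines in 1:1 ratio | reagent = JC-1 transporter substrate | doses = one concentration, 6.6 µM final | incubation = 10 min at 25 °C | signal = flow cytometric JC-1 green MFI at 530 nm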
RGS7-Gao = human RGS7-Galphao interaction regulation; P09471; Multiplexed bead flow cytometry, RGS7-Galphao binding; actives lie on both sides; binding response (% of control), % at 10 µM; 220,000 compounds, 0.35% hits; AID 1439; in the data active = binding response below about 49% or above about 150%; inconclusive = no clear call, values can overlap the other calls; inactive = in between;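 note: fluorescent Galphao held in activated GDP-AlF4 state binding bead-coupled RGS7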
ABCB1 block = inhibitors of human ABCB1 transporter, ABCG2 counter-screen; P08183; CCRF-Adr cells, JC-1 efflux, flow cytometry; inhibition, % at 6.6 µM; 190,000 compounds, 0.067% hits; AID 1326; in the data active = inhibition above about 40%;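 note: 0% = vehicle and 100% = reference inhibitor; higher value means more JC-1 retained so stronger ABCB1 efflux block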
RGS4-Gao HTS = modulates binding between human RGS4 and Galphao | shares compounds with RGS16-Gao | AID 1504 | multiplexed bead flow cytometry, RGS–Galpha-o binding | 1,600 compounds, 99% hits | RGS4–Galpha-o binding response, % at 10 µM;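 note: fluorescently labeled Galpha-o bound to GDP with aluminium fluoride binding biotinylated RGS beads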
Target sequence (P09471 whole entry, looked up): as above
Target sequence (P49798 whole entry, looked up): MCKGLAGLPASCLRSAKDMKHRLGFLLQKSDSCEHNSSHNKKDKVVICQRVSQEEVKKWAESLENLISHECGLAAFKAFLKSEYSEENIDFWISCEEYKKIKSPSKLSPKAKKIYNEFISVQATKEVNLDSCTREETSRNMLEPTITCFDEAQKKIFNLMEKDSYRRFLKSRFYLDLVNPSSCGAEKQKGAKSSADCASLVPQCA
Avidin counter = biotin-avidin bead binding disruption counter-screen; shares compounds with RGS16-Gao; streptavidin beads, fluorescein-biotin binding, flow cytometry; inhibition, % at 10 µM; 1,700 tested, under 10 active; AID 1783;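 active = inhibition above 50%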;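 note: median green fluorescence of gated singlet beads compared with DMSO control wells; 0% = DMSO wells and 100% = complete loss of bead fluorescence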
RGS8-Gao single = confirmation of regulators of human RGS8-Galphao interaction | shares compounds with RGS16-Gao | bead-based flow cytometry RGS8-Galphao binding, fluorescence; actives lie on both sides | binding response (% of control), % at 10 µM | 1,700 compounds, 3% hits; in the data active = binding response below about 72% or above about 130%; inactive = in between;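 note: Galphao activated as GDP AlF4 complex before binding bead RGS8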
RGS7-Gao single = confirmation of regulators of human RGS7-Galphao interaction. AID 1837. 1,700 compounds, 7.8% hits. response (percent of control binding), % at 10 µM. bead-based flow cytometry RGS7-Galphao binding; actives lie on both sides. shares compounds with RGS16-Gao; in the data active = response below about 75% or above about 130%; inactive = in between;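 note: fluorescent Galphao activated with GDP and aluminum fluoride binding bead-coupled RGS7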
RGS16-Gao conf = RGS16-Galphao interaction regulation, single point confirmation. bead-based flow cytometry, RGS16-Galphao binding; actives lie on both sides. 1,700 compounds, 4% hits. response (% of control binding), % at 10 µM. shares compounds with RGS16-Gao; in the data active = response below about 74% or above about 130%; inactive = in between;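 note: Galphao activated as the GDP aluminium fluoride complex binding bead-coupled RGS16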
RGS4-Gao confirm = RGS4-Galphao interaction regulation, single point confirmation. binding response (% of control), % at 10 µM. RGS4-Galphao binding, multiplexed bead flow cytometry; actives lie on both sides. shares compounds with RGS16-Gao. 1,700 compounds, 4% hits; in the data active = binding response below about 74% or above about 130%; inactive = in between
RGS19-Gao conf = RGS19-Galphao interaction regulation, single point confirmation. shares compounds with RGS16-Gao. bead-based flow cytometry RGS19-Galphao binding; actives lie on both sides. response (percent of control binding), % at 10 µM. 1,700 compounds, 5% hits. AID 1841; in the data active = response below about 50% or above about 160%; inactive = in between;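 note: 100% = no compound control and 0% = blank background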
An asterisk follows results filed as active; i = inactive; ? = inconclusive; . = no result shown; + = active, no number; [ ] = another dose, or the depositor's remark. Unless noted, the rule behind the calls is not given here.

SMILES	RGS8-Gao	RGS4-Gao reg	RGS16-Gao	ABCG2 inh	RGS7-Gao	ABCB1 block	RGS4-Gao HTS	Avidin counter	RGS8-Gao single	RGS7-Gao single	RGS16-Gao conf	RGS4-Gao confirm	RGS19-Gao conf
CCCN(CCC)CCCNC(=O)C1c2cc(OC)c(OC)cc2C(=O)N(C)C1c1cccs1 (stereo not given)	100	103	101	4	102	0	.	.	.	.	.	.	.
Nc1ccc(S(=O)(=O)N2CCCC2C(=O)O)cc1 (stereo not given)	99	103	101	.	?	.	.	.	.	.	.	.	.
CC(C)(C)NC(=O)CN(C(=O)CNC(=O)c1cccs1)c1ccc2c(c1)OCCO2	101	101	101	2	100	-3	.	.	.	.	.	.	.
O=C(C1CCCN(S(=O)(=O)c2ccccc2[N+](=O)[O-])C1)N1CCN(c2ccccc2)CC1 (stereo not given)	100	100	99	25	98	4	.	.	.	.	.	.	.
O[C@@H]1C2CCCC1[C@]1(O)CCCCC1C2 (stereo not given in full)	102	102	113	-1	101	0	.	.	.	.	.	.	.
Oc1ccc(N=Nc2n[nH]c(-c3ccccc3)n2)cc1	82	91	14*	-4	87	-1	91*	1	95	56*	72*	72*	35*
CCN(CC)c1ccc(NC(=O)c2cccc(F)c2)c(C)c1	53*	45*	36	1	40*	0	.	i	103	99	102	101	109
O=C(Nc1ccc(-c2nc3ccccc3[nH]2)cc1)c1ccc2c(c1)OCO2	101	99	98	0	100	0	.	.	.	.	.	.	.
CCCCN(C(=O)CNC(=O)c1ccco1)C(C(=O)NC1CCCC1)c1ccc(OC)cc1 (stereo not given)	100	100	101	1	104	1	.	.	.	.	.	.	.
CC(C)n1c(-c2cccnc2)nc2cnccc21	140*[activator]	122	214	6	121	0	122*	.	.	.	.	.	.
Cc1ccc(S(=O)(=O)Nc2ccc(N3CCOCC3)cc2)cc1	88	86	-64*	1	93	0	86*	0	101	102	100	105	102
CS(=O)(=O)N1CCN(C(=O)c2cccnc2)CC1	96	88	83	1	97	0	.	.	.	.	.	.	.
Cc1ccc(C)c(C(=O)COC(=O)c2cc(Cl)nc3ccccc23)c1	96	96	91	1	95	0	.	.	.	.	.	.	.
O=C1c2ccccc2C(=O)N1CCCCN(C(=O)c1cc([N+](=O)[O-])cc([N+](=O)[O-])c1)c1ccc(Cl)cc1	71	91	16*	13	89	10	91*	i	102	102	110	104	120
Cc1noc(C)c1C(=O)N1CCN(CCc2ccccc2)CC1	99	104	103	2	102	1	.	.	.	.	.	.	.
CCCCNC(=O)Nc1nnc(-c2ccc(Cl)cc2)o1	101	100	105	2	98	0	.	.	.	.	.	.	.
Cc1ccc(NC(=O)c2cccc(OCc3c(C)noc3C)c2)cc1	103	100	103	6	99	1	.	.	.	.	.	.	.
CC(c1ccccc1C(O)(c1ccccc1)c1ccccc1)N(C)C (stereo not given)	14*	17*	-43	1	7.0*	1	.	1	104	107	108	107	91
CCc1ccc(NC(=O)Nc2cccs2)cc1	5.8*	-32*	-20*	2	-11*	0	.	1	105	98	106	103	96
CCOC(=O)c1cc2sccc2n1CC(=O)N1CCCC1	104	113	121	0	150*[activator]	1	113*	-1	96	96	96	95	94
CC(C)C(=O)N(Cc1ccccc1)c1ccccn1	113	251*[activator]	244*[activator]	1	208*[activator]	0	.	-2	102	98	100	100	100
CCCn1nnc(NC(=O)/C=C/c2ccc(C(C)C)cc2)n1	99	91	91	.	?	.	.	.	.	.	.	.	.
CC(CCc1ccccc1)NC(=O)CSc1nccc(=O)[nH]1 (stereo not given)	21*	12*	7.1*	1	11*	0	.	-1	97	79	91	91	79
CC(C)c1onc(C(=O)N(C)Cc2ccccc2)c1[N+](=O)[O-]	74	89	24*	13	87	1	89*	4	107	105	113	105	111
CCCOC(=O)c1c(NC(=O)C2CCCO2)sc(C(=O)OC)c1C (stereo not given)	88	102	55	3	114	2	.	.	.	.	.	.	.
SMILES	RGS8-Gao	RGS4-Gao reg	RGS16-Gao	ABCG2 inh	RGS7-Gao	ABCB1 block	RGS4-Gao HTS	Avidin counter	RGS8-Gao single	RGS7-Gao single	RGS16-Gao conf	RGS4-Gao confirm	RGS19-Gao conf
CSC1=NSC2=NC(=O)/C(=C/c3coc4ccccc4c3=O)C(=N)N12	92	150	200	+	174*[activator]	34	150*	.	.	.	.	.	.
CN1C(=O)CSc2ccc(NC(=O)N3CCC(N4CCCCC4)CC3)cc21	127	109	278*[activator]	1	110	0	109*	-5	98	64*	77	77	65
Cc1cc(C)n(-c2nc3ccccc3c(=O)n2OCC(=O)N(C)C)n1	101	102	99	0	103	0	.	.	.	.	.	.	.
C/C(=N\NS(=O)(=O)c1ccccc1)c1cc(Cl)cc(Cl)c1O	103	103	106	1	100	0	.	.	.	.	.	.	.
COc1cc2c(cc1Cl)C(=O)C(F)(c1ccccc1)C(=O)N2 (stereo not given)	102	100	98	.	?	.	.	.	.	.	.	.	.
CCN(C(=O)c1ccc(NC(C)=O)cc1)c1ccccc1	71	78	-20*	2	88	0	78*	1	98	97	97	99	100
